Measurements taken from ChEMBL document CHEMBL1139789, “Synthesis of neuroprotective cyclopentenone prostaglandin analogs: suppression of manganese-induced apoptosis of PC12 cells” (Bioorg Med Chem Lett, 2007).
Activity calls are given as the source filed them. No cut-off for these calls is given here.

Key:
PC-12 [1] = experiment: Inhibition of manganese ion-induced apoptosis in PC12 cells assessesed as suppression of DNA fragmentation upto 20 uM; assay type: functional, cell-based
Outline: (§1)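 PC12 cells (2·10⁷) preincubated with test agent at 10 and 20 μM for 30 min at 37 °C in DMEM plus 5% FBS. MnCl₂ then added to 0.25 mM and incubation continued 20 h at 37 °C. Soluble DNA extracted, run on agarose gels, laddering visualized on UV transilluminator.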

PC-12 [2] = experiment: Toxicity in PC12 cells assessed by measuring DNA fragmentation upto 20 uM; assay type: cell-based, Homo sapiens
Outline: (§2)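 PC12 cells (2·10⁷) exposed to agent at 10 and 20 μM in DMEM with 5% FBS at 37 °C, 30 min preincubation, then 20 h further incubation with no MnCl₂ added. Apoptosis judged by DNA laddering: soluble DNA extracted, agarose gel electrophoresis, UV transilluminator visualization.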

PC-12 [3] = experiment: Inhibition of manganese ion-induced apoptosis in PC12 cells assessesed as suppression of DNA fragmentation at 10 uM; assay type: functional; settings: Rattus norvegicus; outline: as §1
PC-12 [4] = experiment: Toxicity in PC12 cells assessed by measuring DNA fragmentation at 10 uM; assay type: cell-based, Homo sapiens; settings: pc-12, 10 µM; outline: as §2

COC(=O)CCCCCC[C@@H]1C(=O)C=C[C@H]1CCCCCCc1ccc(C)cc1 was tested, and the Activity (PC-12 [1]) was “inactive” and the Activity (PC-12 [2]) was “Non-toxic”.

With CCCCCCC/C=C1/C(=O)C=C[C@@H]1CCCCCCC(=O)OC the inhibition at 10 µM (PC-12 [3]) was 50% and the Activity (PC-12 [2]) was “Non-toxic”.

In the case of COC(=O)CCCCCC[C@@H]1C=CC(=O)/C1=C/CCCCOc1ccc(Br)cc1, the Activity (PC-12 [1]) is reported as “inactive” and the Activity (PC-12 [4]) is reported as “Toxic”.

In the case of COC(=O)CCCCCC[C@H]1C=CC(=O)/C1=C/CCCCOc1ccc(Br)cc1, the inhibition at 10 µM (PC-12 [3]) is reported as < 50% and the Activity (PC-12 [2]) is reported as “Non-toxic”.

In the case of CCCCC/C=C/C=C1/C(=O)C=CC1C/C=C\CCCC(=O)O (stereo unspecified), the Activity (PC-12 [1]) is reported as “inactive” and the Activity (PC-12 [4]) is reported as “Toxic”.

COC(=O)CCCCC/C=C1/C(=O)C=C[C@H]1CCCCCCc1ccc(C)cc1 was tested, and the inhibition at 10 µM (PC-12 [3]) was 50% and the Activity (PC-12 [4]) was “Toxic”.

With COC(=O)CCCCC/C=C1/C(=O)CC[C@H]1CCCCCCc1ccc(C)cc1 the Activity (PC-12 [1]) was “inactive” and the Activity (PC-12 [2]) was “Non-toxic”.

For COC(=O)CCCCCC[C@H]1C=CC(=O)/C1=C/CCCCCc1ccc(C)cc1, the inhibition at 10 µM (PC-12 [3]) was 50% and the Activity (PC-12 [2]) was “Non-toxic”.

For CCCCC[C@H](O)/C=C/[C@H]1C=CC(=O)/C1=C/CCCCCC(=O)OC, the Activity (PC-12 [1]) was “inactive” and the Activity (PC-12 [4]) was “Toxic”.

In the case of COC(=O)CCCCC/C=C1\CC=CC1=O, the Activity (PC-12 [1]) is reported as “inactive” and the Activity (PC-12 [2]) is reported as “Non-toxic”.

Work on CCCCCCCC[C@@H]1C=CC(=O)/C1=C/CCCCCC(=O)OC yielded an inhibition at 10 µM (PC-12 [3]) of 50%.
